Molecules are shown by their SMILES. Calls of active or inactive are those of the source. No cut-off for these calls is given here.

Assay [1] concerns the target TRAF2 and NCK-interacting protein kinase (Homo sapiens) (UniProt Q9UKE5). Kind of assay: Inhibition of ZC2/TNIK Lys1 labeling site in human A-375 cells at 0.5 uM by KiNativ Profiling analysis relative to control. In kind it is cell-based.
Assay [2] addresses T1, Ephrin type-B receptor 2 (Homo sapiens) (UniProt P29323).
T1 sequence (whole entry): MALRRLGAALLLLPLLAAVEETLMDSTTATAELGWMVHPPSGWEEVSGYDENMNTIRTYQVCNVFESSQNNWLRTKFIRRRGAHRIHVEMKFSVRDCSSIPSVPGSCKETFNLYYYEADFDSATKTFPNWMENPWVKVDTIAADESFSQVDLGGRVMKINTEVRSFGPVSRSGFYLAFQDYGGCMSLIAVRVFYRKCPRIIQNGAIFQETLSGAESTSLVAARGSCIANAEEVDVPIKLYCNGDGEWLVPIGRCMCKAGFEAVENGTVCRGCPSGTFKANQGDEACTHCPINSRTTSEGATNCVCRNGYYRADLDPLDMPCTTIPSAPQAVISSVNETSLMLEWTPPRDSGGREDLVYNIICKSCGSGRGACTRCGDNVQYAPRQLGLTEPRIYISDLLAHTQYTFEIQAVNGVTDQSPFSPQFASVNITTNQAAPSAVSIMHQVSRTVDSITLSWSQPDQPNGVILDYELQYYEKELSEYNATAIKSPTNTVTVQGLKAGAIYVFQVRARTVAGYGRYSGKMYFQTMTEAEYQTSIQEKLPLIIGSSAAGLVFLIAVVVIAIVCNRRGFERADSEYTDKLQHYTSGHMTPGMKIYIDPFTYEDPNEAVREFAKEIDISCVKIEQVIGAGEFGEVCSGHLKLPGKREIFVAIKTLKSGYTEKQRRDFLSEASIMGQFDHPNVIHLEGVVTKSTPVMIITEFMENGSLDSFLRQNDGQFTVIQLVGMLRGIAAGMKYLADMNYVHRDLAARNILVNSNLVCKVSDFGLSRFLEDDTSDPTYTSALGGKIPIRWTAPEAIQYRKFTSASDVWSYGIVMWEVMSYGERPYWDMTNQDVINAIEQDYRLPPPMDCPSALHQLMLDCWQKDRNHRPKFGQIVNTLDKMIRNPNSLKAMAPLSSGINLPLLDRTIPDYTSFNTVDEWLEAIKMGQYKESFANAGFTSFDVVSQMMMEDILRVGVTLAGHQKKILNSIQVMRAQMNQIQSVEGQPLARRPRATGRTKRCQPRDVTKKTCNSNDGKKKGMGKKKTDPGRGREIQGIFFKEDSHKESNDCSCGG
Description: Inhibition of EphB2 ACT labeling site in human A-375 cells at 0.05 uM by KiNativ Profiling analysis relative to control. In kind it is cell-based.

The target in assay [3] is Serine/threonine-protein kinase Nek7 (Homo sapiens) (UniProt Q8TDX7). Kind of assay: Inhibition of NEK7 ACT labeling site in human A-375 cells at 0.05 uM by KiNativ Profiling analysis relative to control. In kind it is cell-based.
For assay [4], the target named is Epidermal growth factor receptor (Homo sapiens) (UniProt P00533). Kind of assay: Inhibition of EGFR ACT labeling site harbouring LLGAEEKEYHAEGGKVPIK in human A-375 cells at 0.5 uM by KiNativ Profiling analysis relative to control. The format is cell-based. In a few lines:
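Live A375 melanoma cells were treated with compound at 0.5 or 5 μM, then lysed. Lysates were labeled with a lysine-reactive ATP or ADP-biotin probe. The read-out was protection of each kinase probe-labeling site from labeling, relative to control.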

Assay [5] concerns the target Calcium/calmodulin-dependent protein kinase type II subunit delta (Homo sapiens) (UniProt Q13557). Description: Inhibition of CaMK2d Lys1 labeling site in human A-375 cells at 0.5 uM by KiNativ Profiling analysis relative to control. The format is cell-based. In a few lines:
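Live A375 melanoma cells were treated with compound at 5 or 0.5 μM. The cells were then lysed, and the lysates were labeled with a lysine-reactive ATP or ADP-biotin acyl probe (KiNativ). Inhibition is the compound's protection of each kinase labeling-site peptide from probe labeling, relative to untreated control.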

Assay [6] concerns the target Cyclin-dependent kinase 11B (Homo sapiens) (UniProt P21127). Kind of assay: Inhibition of PITSLRE Lys2 labeling site in human A-375 cells at 5 uM by KiNativ Profiling analysis relative to control. The format is cell-based.
Assay [7] addresses T2, Serine/threonine-protein kinase Nek9 (Homo sapiens) (UniProt Q8TD19).
T2 sequence (whole entry): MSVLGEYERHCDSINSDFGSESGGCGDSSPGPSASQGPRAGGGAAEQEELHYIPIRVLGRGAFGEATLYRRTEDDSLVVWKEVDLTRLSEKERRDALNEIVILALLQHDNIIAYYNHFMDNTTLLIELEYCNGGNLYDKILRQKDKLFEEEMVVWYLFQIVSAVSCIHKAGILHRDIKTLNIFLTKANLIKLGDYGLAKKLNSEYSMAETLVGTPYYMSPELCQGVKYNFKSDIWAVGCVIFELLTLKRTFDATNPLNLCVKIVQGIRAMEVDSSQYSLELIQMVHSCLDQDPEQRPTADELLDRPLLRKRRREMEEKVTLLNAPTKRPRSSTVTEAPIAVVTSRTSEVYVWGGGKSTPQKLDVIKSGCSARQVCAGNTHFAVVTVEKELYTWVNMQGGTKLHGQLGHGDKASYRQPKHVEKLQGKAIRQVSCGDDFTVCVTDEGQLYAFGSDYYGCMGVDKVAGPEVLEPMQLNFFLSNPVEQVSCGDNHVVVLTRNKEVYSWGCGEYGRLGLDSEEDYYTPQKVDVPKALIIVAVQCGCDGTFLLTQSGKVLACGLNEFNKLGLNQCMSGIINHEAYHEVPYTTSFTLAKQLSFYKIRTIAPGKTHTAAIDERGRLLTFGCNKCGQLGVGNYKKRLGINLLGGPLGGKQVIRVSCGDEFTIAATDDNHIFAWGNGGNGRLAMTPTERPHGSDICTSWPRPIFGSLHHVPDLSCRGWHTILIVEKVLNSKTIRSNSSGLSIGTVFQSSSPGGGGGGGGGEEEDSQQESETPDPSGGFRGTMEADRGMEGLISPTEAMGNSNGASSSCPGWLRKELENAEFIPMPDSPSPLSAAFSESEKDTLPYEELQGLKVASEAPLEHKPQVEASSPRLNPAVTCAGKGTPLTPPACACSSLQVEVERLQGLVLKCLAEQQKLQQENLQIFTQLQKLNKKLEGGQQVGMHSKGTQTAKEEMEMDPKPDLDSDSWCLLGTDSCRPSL
Description: Inhibition of NEK9 ACT labeling site in human A-375 cells at 0.5 uM by KiNativ Profiling analysis relative to control. The format is cell-based.

Assay [8] addresses Serine/threonine-protein kinase WNK1 (Homo sapiens) (UniProt Q9H4A3). Kind of assay: Inhibition of Wnk1 ACT labeling site in human A-375 cells at 5 uM by KiNativ Profiling analysis relative to control. In kind it is cell-based.
Another assay relates to GEN2.2. Kind of assay: Inhibition of CL097 induced p38 phosphorylation level in human GEN2.2 cells at 1 uM preincubated with compound for 1 hr followed by CL097 stimulation and measured after 30 mins by Western blot analysis. In kind it is functional, cell-based. In a few lines: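 Gen2.2 cells were pretreated with compound at 1 μM for 1 h, then stimulated with CL097 for 30 min. Lysates were analysed by Western blot for phosphorylation of p105, p38 and JNK1/2.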

Chain of Cyclin-dependent kinase 11B (Homo sapiens) (P21127 whole entry): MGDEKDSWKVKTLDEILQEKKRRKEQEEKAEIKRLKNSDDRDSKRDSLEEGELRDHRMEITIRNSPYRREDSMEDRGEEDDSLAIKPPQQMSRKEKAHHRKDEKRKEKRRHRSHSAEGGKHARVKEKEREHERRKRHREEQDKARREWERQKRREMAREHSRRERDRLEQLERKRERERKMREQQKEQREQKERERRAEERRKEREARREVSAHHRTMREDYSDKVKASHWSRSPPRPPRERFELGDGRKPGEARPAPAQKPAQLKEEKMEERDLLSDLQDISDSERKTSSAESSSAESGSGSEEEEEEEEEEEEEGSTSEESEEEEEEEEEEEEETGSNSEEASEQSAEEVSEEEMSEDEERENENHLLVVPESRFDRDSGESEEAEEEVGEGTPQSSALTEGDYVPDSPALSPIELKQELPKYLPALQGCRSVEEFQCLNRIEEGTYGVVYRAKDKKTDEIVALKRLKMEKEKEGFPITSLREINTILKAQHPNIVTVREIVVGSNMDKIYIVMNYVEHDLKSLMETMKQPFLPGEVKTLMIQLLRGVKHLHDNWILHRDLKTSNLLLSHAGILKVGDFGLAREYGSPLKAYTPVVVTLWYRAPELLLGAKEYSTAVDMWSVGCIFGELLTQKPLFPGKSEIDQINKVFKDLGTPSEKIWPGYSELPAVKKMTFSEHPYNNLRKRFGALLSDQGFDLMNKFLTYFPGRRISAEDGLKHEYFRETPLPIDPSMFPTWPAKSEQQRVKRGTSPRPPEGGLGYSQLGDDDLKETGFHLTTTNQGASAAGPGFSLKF
Chain of TRAF2 and NCK-interacting protein kinase (Homo sapiens) (Q9UKE5 whole entry, looked up): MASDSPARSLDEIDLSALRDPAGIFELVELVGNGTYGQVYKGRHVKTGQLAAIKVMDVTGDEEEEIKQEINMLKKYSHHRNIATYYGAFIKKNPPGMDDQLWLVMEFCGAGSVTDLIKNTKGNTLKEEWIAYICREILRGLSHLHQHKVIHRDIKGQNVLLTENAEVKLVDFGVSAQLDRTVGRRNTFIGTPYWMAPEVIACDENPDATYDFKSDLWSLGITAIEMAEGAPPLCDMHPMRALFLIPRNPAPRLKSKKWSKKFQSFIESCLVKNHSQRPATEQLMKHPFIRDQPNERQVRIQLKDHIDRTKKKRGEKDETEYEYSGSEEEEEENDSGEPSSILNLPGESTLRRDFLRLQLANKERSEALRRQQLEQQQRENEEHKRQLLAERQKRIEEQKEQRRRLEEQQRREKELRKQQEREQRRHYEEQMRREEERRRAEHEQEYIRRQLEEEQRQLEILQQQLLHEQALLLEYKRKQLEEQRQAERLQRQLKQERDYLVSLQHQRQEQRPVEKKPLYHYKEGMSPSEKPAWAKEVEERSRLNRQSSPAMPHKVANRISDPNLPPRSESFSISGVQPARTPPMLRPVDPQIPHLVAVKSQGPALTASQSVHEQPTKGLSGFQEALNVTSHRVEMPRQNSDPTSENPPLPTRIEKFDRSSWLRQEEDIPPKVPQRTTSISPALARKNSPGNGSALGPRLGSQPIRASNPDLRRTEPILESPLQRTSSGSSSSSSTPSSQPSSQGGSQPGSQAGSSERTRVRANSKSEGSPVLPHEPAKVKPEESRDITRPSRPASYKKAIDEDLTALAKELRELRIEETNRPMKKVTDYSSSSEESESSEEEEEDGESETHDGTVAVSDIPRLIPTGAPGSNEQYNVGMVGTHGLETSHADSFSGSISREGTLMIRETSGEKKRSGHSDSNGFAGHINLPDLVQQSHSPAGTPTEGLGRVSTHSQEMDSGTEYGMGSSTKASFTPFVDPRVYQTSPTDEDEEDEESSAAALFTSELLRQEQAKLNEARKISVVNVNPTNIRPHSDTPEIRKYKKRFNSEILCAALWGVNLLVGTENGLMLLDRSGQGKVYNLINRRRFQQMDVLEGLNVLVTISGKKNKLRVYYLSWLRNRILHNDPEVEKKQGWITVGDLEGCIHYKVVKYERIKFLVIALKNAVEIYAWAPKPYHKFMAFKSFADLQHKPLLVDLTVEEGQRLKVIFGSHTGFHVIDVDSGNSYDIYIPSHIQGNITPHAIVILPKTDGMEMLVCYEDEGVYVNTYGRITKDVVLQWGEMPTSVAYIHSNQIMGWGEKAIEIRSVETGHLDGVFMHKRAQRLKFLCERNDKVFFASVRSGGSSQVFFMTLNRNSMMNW
Chain of Serine/threonine-protein kinase WNK1 (Homo sapiens) (Q9H4A3 whole entry, looked up): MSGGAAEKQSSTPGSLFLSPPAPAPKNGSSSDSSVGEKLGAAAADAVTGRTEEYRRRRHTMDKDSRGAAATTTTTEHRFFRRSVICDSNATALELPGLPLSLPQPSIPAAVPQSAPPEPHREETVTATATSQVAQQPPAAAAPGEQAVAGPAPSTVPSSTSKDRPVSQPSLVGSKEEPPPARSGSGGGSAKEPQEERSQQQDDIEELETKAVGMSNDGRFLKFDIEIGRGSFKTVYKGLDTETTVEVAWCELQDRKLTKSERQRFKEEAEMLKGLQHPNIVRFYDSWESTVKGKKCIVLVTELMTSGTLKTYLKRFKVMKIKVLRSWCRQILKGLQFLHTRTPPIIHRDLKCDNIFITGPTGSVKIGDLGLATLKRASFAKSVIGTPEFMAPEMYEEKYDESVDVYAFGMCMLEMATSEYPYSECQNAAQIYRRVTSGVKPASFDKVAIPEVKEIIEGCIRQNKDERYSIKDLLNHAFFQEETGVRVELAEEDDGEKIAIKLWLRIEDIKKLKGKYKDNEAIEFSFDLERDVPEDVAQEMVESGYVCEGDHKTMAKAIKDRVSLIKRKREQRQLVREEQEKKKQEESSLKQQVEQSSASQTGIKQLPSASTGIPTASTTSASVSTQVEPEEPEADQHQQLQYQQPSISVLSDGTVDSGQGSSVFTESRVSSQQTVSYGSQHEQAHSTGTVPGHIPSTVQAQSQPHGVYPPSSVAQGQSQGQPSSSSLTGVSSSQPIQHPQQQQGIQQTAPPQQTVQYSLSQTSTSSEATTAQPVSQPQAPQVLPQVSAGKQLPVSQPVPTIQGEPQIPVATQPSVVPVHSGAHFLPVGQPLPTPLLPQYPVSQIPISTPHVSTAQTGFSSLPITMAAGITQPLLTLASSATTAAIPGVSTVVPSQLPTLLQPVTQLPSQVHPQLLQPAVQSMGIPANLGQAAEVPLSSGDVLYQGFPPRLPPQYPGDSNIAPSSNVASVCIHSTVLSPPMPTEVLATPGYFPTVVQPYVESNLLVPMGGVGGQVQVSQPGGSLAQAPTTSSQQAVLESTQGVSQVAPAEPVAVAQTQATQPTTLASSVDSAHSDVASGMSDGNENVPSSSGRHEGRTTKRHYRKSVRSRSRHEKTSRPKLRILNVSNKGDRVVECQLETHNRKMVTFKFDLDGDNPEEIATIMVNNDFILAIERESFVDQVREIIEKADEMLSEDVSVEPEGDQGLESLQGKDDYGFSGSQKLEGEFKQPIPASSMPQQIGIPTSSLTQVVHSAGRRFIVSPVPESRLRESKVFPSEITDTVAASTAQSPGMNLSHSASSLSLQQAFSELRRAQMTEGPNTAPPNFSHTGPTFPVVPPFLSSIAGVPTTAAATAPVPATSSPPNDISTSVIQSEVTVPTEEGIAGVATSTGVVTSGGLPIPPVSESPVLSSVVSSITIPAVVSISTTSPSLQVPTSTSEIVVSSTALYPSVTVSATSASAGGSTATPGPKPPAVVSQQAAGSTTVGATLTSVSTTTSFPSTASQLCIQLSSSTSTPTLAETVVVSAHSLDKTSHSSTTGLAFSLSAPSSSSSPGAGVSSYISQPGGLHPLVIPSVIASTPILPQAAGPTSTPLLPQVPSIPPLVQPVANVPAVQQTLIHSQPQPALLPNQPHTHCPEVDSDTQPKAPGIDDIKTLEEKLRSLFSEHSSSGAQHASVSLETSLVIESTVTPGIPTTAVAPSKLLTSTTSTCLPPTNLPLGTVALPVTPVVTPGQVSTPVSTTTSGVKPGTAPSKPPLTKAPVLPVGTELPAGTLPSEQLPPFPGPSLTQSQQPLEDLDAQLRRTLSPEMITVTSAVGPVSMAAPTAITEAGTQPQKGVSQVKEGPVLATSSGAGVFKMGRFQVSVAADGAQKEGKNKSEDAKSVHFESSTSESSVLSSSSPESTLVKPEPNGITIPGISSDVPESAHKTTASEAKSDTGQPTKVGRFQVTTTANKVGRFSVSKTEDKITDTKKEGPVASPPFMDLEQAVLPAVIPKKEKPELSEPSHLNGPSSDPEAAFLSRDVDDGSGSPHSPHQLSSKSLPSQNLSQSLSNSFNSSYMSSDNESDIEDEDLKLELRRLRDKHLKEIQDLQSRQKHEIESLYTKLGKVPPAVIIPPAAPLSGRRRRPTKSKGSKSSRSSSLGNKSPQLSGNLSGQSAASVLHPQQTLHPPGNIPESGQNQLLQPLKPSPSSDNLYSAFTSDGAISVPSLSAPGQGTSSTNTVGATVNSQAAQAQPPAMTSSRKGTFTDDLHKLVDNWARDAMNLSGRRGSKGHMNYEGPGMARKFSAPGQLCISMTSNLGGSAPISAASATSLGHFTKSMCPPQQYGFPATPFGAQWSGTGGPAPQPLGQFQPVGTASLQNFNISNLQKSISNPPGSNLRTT
Chain of Calcium/calmodulin-dependent protein kinase type II subunit delta (Homo sapiens) (Q13557 whole entry): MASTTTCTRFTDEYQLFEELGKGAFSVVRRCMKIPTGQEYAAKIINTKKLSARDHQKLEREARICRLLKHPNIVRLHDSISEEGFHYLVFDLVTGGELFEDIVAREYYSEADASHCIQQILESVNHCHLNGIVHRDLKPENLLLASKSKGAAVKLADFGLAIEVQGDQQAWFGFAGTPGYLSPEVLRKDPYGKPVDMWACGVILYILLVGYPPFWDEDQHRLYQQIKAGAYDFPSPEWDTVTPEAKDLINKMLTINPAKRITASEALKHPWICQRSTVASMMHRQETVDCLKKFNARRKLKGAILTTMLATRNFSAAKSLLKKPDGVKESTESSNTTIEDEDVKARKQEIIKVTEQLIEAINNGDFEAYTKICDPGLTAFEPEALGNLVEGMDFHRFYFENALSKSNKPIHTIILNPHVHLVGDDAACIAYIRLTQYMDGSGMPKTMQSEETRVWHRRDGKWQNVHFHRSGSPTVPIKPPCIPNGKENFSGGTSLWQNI

Take `CCN1CCN(Cc2ccc(NC(=O)c3ccc(C)c(/C=C/c4cnc5[nH]ccc5c4OC)c3)cc2C(F)(F)F)CC1`: the inhibition was 74.9% in assay [1]; 36.9% in assay [2]; 6.8% in assay [3]; -0.5% in assay [4]; 26% in assay [5]; -9.5% in assay [6]. The figures for the inhibition in assay [7] and in assay [8] were -3.8% and -4.5%, respectively.
Consider `CCN1CCN(Cc2ccc(NC(=O)c3ccc(C)c(Oc4ccnc5[nH]ccc45)c3)cc2C(F)(F)F)CC1`, for which the inhibition in [1] is 77.9%; in assay [2], 5%; in [3], 14.2%; in [4] it was 4.8%; in [5], 8.7%; in assay [6] it was 6.3%. Also, the results for the inhibition in assay [7] and in assay [8] were -2.4% and 14.4%, respectively. Further, the inhibition entry in the assay with GEN2.2 is “Active”.
For the compound `CNc1cc(Oc2cc(C(=O)Nc3cc(-n4cnc(C)c4)cc(C(F)(F)F)c3)ccc2C)ncn1`, in the assay on GEN2.2, the inhibition entry is “inactive”.

These data come from ChEMBL document CHEMBL5696442, “Discovery of type II inhibitors of TGFβ-activated kinase 1 (TAK1) and mitogen-activated protein kinase kinase kinase kinase 2 (MAP4K2)” (J Med Chem, 2015).
